Results on 21 molecules are retold here after ChEMBL document CHEMBL1157166, “Synthesis, antimalarial activity, structure-activity relationship analysis of thieno-[3,2-b]benzothiazine S,S-dioxide analogs” (2008).

The term inhibition denotes the share of the control response that was lost under treatment.

Common to all, as to format: functional
The test system of test [1] is Plasmodium berghei. The test is described as follows: Antiparasitic activity against Plasmodium berghei ANKA infected BALB/c mice (Mus musculus) after 18 hrs as reduced hemoglobin proteolysis. Summed up:
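Parasite extract: blood from P. berghei ANKA-infected mice (30–70% parasitemia); erythrocytes washed and lysed, then freed parasites freeze–thawed three times. Native mouse hemoglobin was incubated with extract, GSH and 0.2 M acetate buffer pH 5.4, with compound in DMSO, at 37 °C for 18 h. Leupeptin, pepstatin and chloroquine were references. Digestion was judged visually from the 14.4 kDa globin band on SDS–PAGE.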

In test [2] the target is T1, Histidine-rich protein PFHRP-II (Plasmodium falciparum) (UniProt P05227).
T1 sequence (whole entry): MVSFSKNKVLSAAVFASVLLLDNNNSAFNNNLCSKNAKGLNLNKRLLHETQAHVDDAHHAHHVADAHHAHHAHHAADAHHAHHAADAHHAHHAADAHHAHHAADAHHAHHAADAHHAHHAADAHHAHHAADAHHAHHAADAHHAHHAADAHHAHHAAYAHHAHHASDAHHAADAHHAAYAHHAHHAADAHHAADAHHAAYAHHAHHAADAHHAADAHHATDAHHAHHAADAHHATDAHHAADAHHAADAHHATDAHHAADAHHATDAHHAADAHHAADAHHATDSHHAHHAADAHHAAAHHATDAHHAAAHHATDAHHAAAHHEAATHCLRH
Put plainly: Inhibition of beta-hematin formation using synthetic hemin chloride. More on the design: concentration or dose not given beside the values. Conditions: concentration not given here. Summed up:
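Hemin chloride (4 mM in DMSO) was mixed in triplicate with compound in DMSO (50–5 mM as added); water or DMSO served as controls. Acetate buffer (0.2 M, pH 4.4) was added, then incubated at 37 °C for 48 h and centrifuged. The pellet was washed with DMSO, dissolved in 0.2 N NaOH and diluted 1:2 in 0.1 N NaOH. A405 was read and expressed as % inhibition of β-hematin formation.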

For test [3], the system named is Plasmodium berghei. The test is described as follows: Antiparasitic activity as reduced parasitaemia against chloroquine-sensitive Plasmodium berghei ANKA infected NIH mice (Mus musculus) at 20 mg/kg intraperitoneal dose at day 4. Set-up: scale not given: the % may be the effect or the level left. Summed up: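 Four-day suppressive test in NIH mice (18–22 g) infected ip with 1 × 10⁷ P. berghei. Dosing began 2 h post-infection: 20 mg/kg ip once daily for 4 days, from a 0.1 M DMSO stock diluted in 2% saline–Tween 20. Chloroquine at 25 mg/kg was the positive control. Day-4 parasitemia was read from Giemsa smears as a percentage versus saline-treated controls.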

In test [4] the test system is Plasmodium berghei. Put plainly: Antiparasitic activity as survival days against chloroquine-sensitive Plasmodium berghei ANKA infected NIH mice (Mus musculus) at 20 mg/kg intraperitoneal dose. Summed up: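 NIH mice (18–22 g) infected ip with 1 × 10⁷ P. berghei parasites; dosing started 2 h post-infection. Compound dissolved in DMSO (0.1 M stock), diluted in 2% Saline–Tween 20, given ip at 20 mg/kg once daily for 4 days. Chloroquine 25 mg/kg as positive control; saline-treated mice as untreated controls. Survival time after infection recorded versus control mice.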

On to `CC(=O)N[C@@H](CC(C)C)C(=O)N[C@@H](CC(C)C)C(=O)N[C@H](C=O)CCCNC(=N)N` [LEUPEPTIN], for which, in the test on Plasmodium berghei [1], the “inhibition (INH)” value was 89.06%.

In turn, `CCOC(=O)c1sc2c(c1N)S(=O)(=O)c1ccc(Cl)cc1N2c1cccc(Cl)c1` had an inhibition in test [2] of less than 5%. Moreover, the “inhibition (INH)” value in the test on Plasmodium berghei [1] amounted to 0%.

Take `CCOC(=O)c1sc2c(c1N)S(=O)(=O)c1cc(Cl)ccc1N2c1ccc(Cl)cc1`: the inhibition in test [2] is less than 5%. Besides, in the test on Plasmodium berghei [1], the “inhibition (INH)” value turned out to be 0%.

Take `CCOC(=O)c1sc2c(c1N)S(=O)(=O)c1ccc(Cl)cc1N2c1ccccc1C`: the inhibition in test [2] was less than 5%. Moreover, in the test with Plasmodium berghei [3], the Activity was found to be 8.7%. Further, the “inhibition (INH)” value in the test with Plasmodium berghei [1] was 74.36%. Also, in the test on Plasmodium berghei [4], the Survival turned out to be 15.5 days.

As for `CCOC(=O)c1sc2c(c1N)S(=O)(=O)c1ccc(Cl)cc1N2c1ccccc1`, the inhibition in test [2] is less than 5%. For the same molecule, the Activity in the test on Plasmodium berghei [3] turned out to be 9.75%. In the test on Plasmodium berghei [1], the “inhibition (INH)” value is 78.17%. Besides, the Survival with Plasmodium berghei [4] was determined as 13 days.

Molecule `CCOC(=O)c1sc2c(c1N)S(=O)(=O)c1cc(Cl)ccc1N2c1cccc(OC)c1` gave an inhibition in test [2] of less than 5%. The “inhibition (INH)” value in the test on Plasmodium berghei [1] is on record as 0%.

As for `CCOC(=O)c1sc2c(c1N)S(=O)(=O)c1ccc(Cl)cc1N2c1cccc(OC)c1`, the inhibition in test [2] was less than 5%. The Activity with Plasmodium berghei [3] is on record as 11.6%. Moreover, the “inhibition (INH)” value in the test with Plasmodium berghei [1] turned out to be 55.96%. This molecule also showed a Survival with Plasmodium berghei [4] of 12.16 days.

`CCOC(=O)c1sc2c(c1N)S(=O)(=O)c1cc(Cl)ccc1N2c1ccc(C)cc1` came in with an inhibition in test [2] of less than 5%. In addition, the “inhibition (INH)” value with Plasmodium berghei [1] worked out at 0%.

`CCOC(=O)c1sc2c(c1N)S(=O)(=O)c1cc(Cl)ccc1N2c1ccccc1C` showed an inhibition in test [2] of less than 5%. For the same molecule, the “inhibition (INH)” value in the test with Plasmodium berghei [1] came out at 0%.

Regarding `CCOC(=O)c1sc2c(c1N)S(=O)(=O)c1cc(Cl)ccc1N2c1cc(C)ccc1C`, the inhibition in test [2] is less than 5%. Besides, the “inhibition (INH)” value with Plasmodium berghei [1] is 0%.

Take `CCOC(=O)c1sc2c(c1N)S(=O)(=O)c1ccc(Cl)cc1N2c1ccc(Cl)cc1`: in test [2], the inhibition was less than 5%. The “inhibition (INH)” value in the test with Plasmodium berghei [1] is 0%.

Consider `CCOC(=O)c1sc2c(c1N)S(=O)(=O)c1cc(Cl)ccc1N2c1ccccc1`, for which the inhibition in test [2] was less than 5%. Besides, the “inhibition (INH)” value in the test on Plasmodium berghei [1] turned out to be 0%.

In the case of `CCOC(=O)c1sc2c(c1N)S(=O)(=O)c1cc(Cl)ccc1N2c1cccc(Cl)c1`, the inhibition in test [2] is less than 5%. In addition, the “inhibition (INH)” value with Plasmodium berghei [1] came to 0%.

Turning to `CCOC(=O)c1sc2c(c1N)S(=O)(=O)c1cc(Cl)ccc1N2c1ccc(Cl)c(Cl)c1`, the inhibition in test [2] was less than 5%. Besides, the “inhibition (INH)” value in the test with Plasmodium berghei [1] was 0%.

As for `CC(C)CC(=O)N[C@H](C(=O)N[C@H](C(=O)N[C@@H](CC(C)C)[C@@H](O)CC(=O)N[C@@H](C)C(=O)N[C@@H](CC(C)C)[C@@H](O)CC(=O)O)C(C)C)C(C)C` [PEPSTATIN], the “inhibition (INH)” value in the test on Plasmodium berghei [1] amounted to 92.94%.

In turn, `CCOC(=O)c1sc2c(c1N)S(=O)(=O)c1ccc(Cl)cc1N2c1ccc(Cl)c(Cl)c1` yielded an inhibition in test [2] of less than 5%. Besides, the “inhibition (INH)” value in the test with Plasmodium berghei [1] is given as less than 5%.

In test [2], `CCOC(=O)c1sc2c(c1N)S(=O)(=O)c1ccc(Cl)cc1N2c1ccc(OC)cc1` had an inhibition of less than 5%. In the test on Plasmodium berghei [3], this molecule came in with an Activity of 11.21%. In the test on Plasmodium berghei [1], the “inhibition (INH)” value is given as 37.01%. This molecule also yielded a Survival with Plasmodium berghei [4] of 11.6 days.

For the molecule `CCOC(=O)c1sc2c(c1N)S(=O)(=O)c1ccc(Cl)cc1N2c1cc(C)ccc1C`, in test [2], the inhibition is less than 5%. The molecule also gave an Activity in the test with Plasmodium berghei [3] of 9.4%. Moreover, the “inhibition (INH)” value in the test on Plasmodium berghei [1] was 76.81%. In addition, in the test with Plasmodium berghei [4], the Survival turned out to be 11.42 days.

In test [2], `CCOC(=O)c1sc2c(c1N)S(=O)(=O)c1ccc(Cl)cc1N2c1ccc(C)cc1` gave an inhibition of less than 5%. In the test with Plasmodium berghei [3], this molecule had an Activity of 15.7%. Moreover, in the test on Plasmodium berghei [1], the “inhibition (INH)” value was 64.98%. The molecule further had a Survival in the test with Plasmodium berghei [4] of 10.8 days.

In turn, `CCN(CC)CCCC(C)Nc1ccnc2cc(Cl)ccc12` (stereo not drawn) [CHLOROQUINE] gave an Activity in the test with Plasmodium berghei [3] of 1.31%. Also, the “inhibition (INH)” value in the test on Plasmodium berghei [1] worked out at 24.12%. The same molecule came in with a Survival in the test on Plasmodium berghei [4] of 30 days.

In test [2], `CCOC(=O)c1sc2c(c1N)S(=O)(=O)c1cc(Cl)ccc1N2c1ccc(OC)cc1` returned an inhibition of less than 5%. Besides, the “inhibition (INH)” value with Plasmodium berghei [1] was determined as 0%.
